Assay results published in ChEMBL document CHEMBL4414643, “Pharmacokinetics of Phytocannabinoid Acids and Anticonvulsant Effect of Cannabidiolic Acid in a Mouse Model of Dravet Syndrome” (J Nat Prod, 2019).
Calls of active or inactive are those of the source.

Key:
[1] = Ratio of drug level in anesthetized C57BL/6J mouse brain to plasma at 10 mg/kg, ip administered as single dose measured upto 240 mins by LC-MS/MS analysis; format: ADME, organism-based; conditions: read-out: BPR
In short: (§1)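 Male and female mice (C57BL/6J or C57BL/6J x 129 F1), postnatal days 21-28, single i.p. injection at 10 mL/kg in vegetable oil or ethanol–Tween 80–saline (1:1:18). Blood taken by cardiac puncture under isoflurane at time points 15–240 min. Plasma and PBS brain homogenate extracted with ice-cold acetonitrile, diazepam internal standard, quantified by LC-MS/MS. Mean concentrations per time point (n = 3-5); noncompartmental analysis.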

[2] = Cmax in anesthetized C57BL/6J mouse plasma at 10 mg/kg, ip administered as single dose measured upto 240 mins by LC-MS/MS analysis; format: ADME, organism-based; set-up: dose 10 mg/kg, route intraperitoneal; in short: as §1
[3] = Cmax in anesthetized C57BL/6J mouse brain at 10 mg/kg, ip administered as single dose measured upto 240 mins by LC-MS/MS analysis; format: ADME, organism-based; set-up: dose 10 mg/kg, route intraperitoneal; conditions: in vivo, 4 h; in short: as §1
[4] = Tmax in anesthetized C57BL/6J mouse plasma at 10 mg/kg, ip administered as single dose measured upto 240 mins by LC-MS/MS analysis; format: ADME, organism-based; in short: as §1
[5] = Tmax in anesthetized C57BL/6J mouse brain at 10 mg/kg, ip administered as single dose measured upto 240 mins by LC-MS/MS analysis; format: ADME, organism-based; in short: as §1
[6] = Half life in anesthetized C57BL/6J mouse plasma at 10 mg/kg, ip administered as single dose measured upto 240 mins by LC-MS/MS analysis; format: ADME, organism-based; in short: as §1
[7] = Half life in anesthetized C57BL/6J mouse brain at 10 mg/kg, ip administered as single dose measured upto 240 mins by LC-MS/MS analysis; format: ADME, organism-based; in short: as §1
[8] = AUC in anesthetized C57BL/6J mouse plasma at 10 mg/kg, ip administered as single dose measured upto 240 mins by LC-MS/MS analysis; format: ADME, organism-based; set-up: time < 4 hr, dose 10 mg/kg, route intraperitoneal; in short: as §1
[9] = AUC in anesthetized C57BL/6J mouse brain at 10 mg/kg, ip administered as single dose measured upto 240 mins by LC-MS/MS analysis; format: ADME, organism-based; set-up: dose 10 mg/kg, time < 4 hr, route intraperitoneal; conditions: in vivo, 4 h; in short: as §1
[10] = Cmax in anesthetized C57BL/6J mouse plasma at 10 mg/kg, ip administered as single dose measured upto 240 mins in presence of vegetable oil by LC-MS/MS analysis; format: ADME, organism-based; set-up: dose 10 mg/kg, route intraperitoneal; in short: as §1
[11] = Cmax in anesthetized C57BL/6J mouse brain at 10 mg/kg, ip administered as single dose measured upto 240 mins in presence of vegetable oil by LC-MS/MS analysis; format: ADME, organism-based; set-up: dose 10 mg/kg, route intraperitoneal; conditions: in vivo, 4 h; in short: as §1
[12] = Tmax in anesthetized C57BL/6J mouse plasma at 10 mg/kg, ip administered as single dose measured upto 240 mins in presence of vegetable oil by LC-MS/MS analysis; format: ADME, organism-based; in short: as §1
[13] = Tmax in anesthetized C57BL/6J mouse brain at 10 mg/kg, ip administered as single dose measured upto 240 mins in presence of vegetable oil by LC-MS/MS analysis; format: ADME, organism-based; in short: as §1
[14] = Half life in anesthetized C57BL/6J mouse plasma at 10 mg/kg, ip administered as single dose measured upto 240 mins in presence of vegetable oil by LC-MS/MS analysis; format: ADME, organism-based; in short: as §1
[15] = Half life in anesthetized C57BL/6J mouse brain at 10 mg/kg, ip administered as single dose measured upto 240 mins in presence of vegetable oil by LC-MS/MS analysis; format: ADME, organism-based; in short: as §1
[16] = AUC in anesthetized C57BL/6J mouse plasma at 10 mg/kg, ip administered as single dose measured upto 240 mins in presence of vegetable oil by LC-MS/MS analysis; format: ADME, organism-based; set-up: time < 4 hr, dose 10 mg/kg, route intraperitoneal; in short: as §1
[17] = AUC in anesthetized C57BL/6J mouse brain at 10 mg/kg, ip administered as single dose measured upto 240 mins in presence of vegetable oil by LC-MS/MS analysis; format: ADME, organism-based; set-up: dose 10 mg/kg, time < 4 hr, route intraperitoneal; conditions: in vivo, 4 h; in short: as §1
[18] = Ratio of drug level in anesthetized C57BL/6J mouse brain to plasma at 5 mg/kg, ip administered as single dose measured upto 240 mins in presence of vegetable oil by LC-MS/MS analysis; format: ADME, organism-based; conditions: read-out: BPR
[19] = Ratio of drug level in anesthetized C57BL/6J mouse brain to plasma at 5 mg/kg, ip administered as single dose measured upto 240 mins in presence of tween-80 by LC-MS/MS analysis; format: ADME, organism-based; conditions: read-out: BPR
[20] = Cmax in anesthetized C57BL/6J mouse plasma at 10 mg/kg, ip administered as single dose measured upto 240 mins in presence of tween-80 by LC-MS/MS analysis; format: ADME, organism-based; set-up: dose 10 mg/kg, route intraperitoneal; in short: as §1
[21] = Cmax in anesthetized C57BL/6J mouse brain at 10 mg/kg, ip administered as single dose measured upto 240 mins in presence of tween-80 by LC-MS/MS analysis; format: ADME, organism-based; set-up: dose 10 mg/kg, route intraperitoneal; conditions: in vivo, 4 h; in short: as §1
[22] = Tmax in anesthetized C57BL/6J mouse plasma at 10 mg/kg, ip administered as single dose measured upto 240 mins in presence of tween-80 by LC-MS/MS analysis; format: ADME, organism-based; in short: as §1
[23] = Tmax in anesthetized C57BL/6J mouse brain at 10 mg/kg, ip administered as single dose measured upto 240 mins in presence of tween-80 by LC-MS/MS analysis; format: ADME, organism-based; in short: as §1
[24] = Half life in anesthetized C57BL/6J mouse plasma at 10 mg/kg, ip administered as single dose measured upto 240 mins in presence of tween-80 by LC-MS/MS analysis; format: ADME, organism-based; in short: as §1
[25] = Half life in anesthetized C57BL/6J mouse brain at 10 mg/kg, ip administered as single dose measured upto 240 mins in presence of tween-80 by LC-MS/MS analysis; format: ADME, organism-based; in short: as §1
[26] = AUC in anesthetized C57BL/6J mouse plasma at 10 mg/kg, ip administered as single dose measured upto 240 mins in presence of tween-80 by LC-MS/MS analysis; format: ADME, organism-based; set-up: dose 10 mg/kg, time < 4 hr, route intraperitoneal; in short: as §1
[27] = AUC in anesthetized C57BL/6J mouse brain at 10 mg/kg, ip administered as single dose measured upto 240 mins in presence of tween-80 by LC-MS/MS analysis; format: ADME, organism-based; set-up: dose 10 mg/kg, time < 4 hr, route intraperitoneal; conditions: in vivo, 4 h; in short: as §1
[28] = Drug uptake in plasma of anesthetized C57BL/6J mouse at 10 mg/kg, ip by LC-MS/MS analysis; format: ADME, organism-based; conditions: in vivo
In short: (§2)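 Mice aged 21-28 days postnatal received one i.p. dose (10 mL/kg), and plasma and brain were sampled at 15–240 min. Decarboxylated neutral cannabinoids were measured by LC-MS/MS against known standards, alongside the parent acid.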

[29] = Drug metabolism in brain of anesthetized C57BL/6J mouse at 10 mg/kg, ip by LC-MS/MS analysis; format: ADME, organism-based; conditions: in vivo; in short: as §2
[30] = Dissociation constant, pKa of compound; format: physicochemical
[31] = Partition coefficient, log P of compound; format: physicochemical; conditions: octanol/water
Mus musculus = experiment: Anticonvulsant activity against hyperthermia-induced seizure in Scn1aRX/+ mouse model of Dravet syndrome assessed as increase in generalized tonic-clonic seizure temperature threshold at 10 to 30 mg/kg, ip administered as single dose measured by RET-3 rectal probe; format: functional, organism-based
[32] = Drug uptake in plasma of anesthetized C57BL/6J mouse assessed as purity of compound at 10 mg/kg, ip by LC-MS/MS analysis; format: ADME, organism-based; conditions: in vivo; in short: as §2
[33] = Cmax in anesthetized C57BL/6J mouse plasma at 5 mg/kg, ip administered as single dose measured upto 240 mins by LC-MS/MS analysis; format: ADME, organism-based; set-up: dose 5 mg/kg, route intraperitoneal; in short: as §1
[34] = Cmax in anesthetized C57BL/6J mouse brain at 5 mg/kg, ip administered as single dose measured upto 240 mins by LC-MS/MS analysis; format: ADME, organism-based; set-up: dose 5 mg/kg, route intraperitoneal; conditions: in vivo, 4 h, BLD = below limit of detection; in short: as §1
[35] = Tmax in anesthetized C57BL/6J mouse plasma at 5 mg/kg, ip administered as single dose measured upto 240 mins by LC-MS/MS analysis; format: ADME, organism-based; in short: as §1
[36] = Half life in anesthetized C57BL/6J mouse plasma at 5 mg/kg, ip administered as single dose measured upto 240 mins by LC-MS/MS analysis; format: ADME, organism-based; in short: as §1
[37] = AUC in anesthetized C57BL/6J mouse plasma at 5 mg/kg, ip administered as single dose measured upto 240 mins by LC-MS/MS analysis; format: ADME, organism-based; set-up: dose 5 mg/kg, time < 4 hr, route intraperitoneal; in short: as §1
[38] = Drug metabolism in plasma of anesthetized C57BL/6J mouse assessed as decrease in decarboxylation of parent compound at 5 mg/kg, ip by LC-MS/MS analysis; format: ADME, organism-based; conditions: in vivo; in short: as §2
[39] = Drug metabolism in brain of anesthetized C57BL/6J mouse assessed as decrease in decarboxylation of parent compound at 5 mg/kg, ip by LC-MS/MS analysis; format: ADME, organism-based; conditions: in vivo; in short: as §2

Row | SMILES | Kp at 4 h [1] | Cmax [2] [ng/mL] | Cmax [3] [ng/mg] | Tmax [4] [min] | Tmax [5] [min] | half-life [6] [min] | half-life [7] [min] | AUC at 4 h [8] [ng·h/mL] | Cmax [10] [ng/mL] | Tmax [12] [min] | half-life [14] [min] | AUC at 4 h [16] [ng·h/mL] | Cmax [20] [ng/mL] | Tmax [22] [min] | half-life [24] [min] | AUC at 4 h [26] [ng·h/mL] | Drug uptake [28] [%] | Drug metabolism [29] | pKa [30] | logP [31] | also measured
1 | C=C(C)[C@@H]1CCC(C)=C[C@H]1c1c(O)cc(CCCCC)c(C(=O)O)c1O [CANNABIDIOLIC ACID] | 0.04 | 29600 | 2 | 30 | 45 | 92 | 41 | 78300 | 29600 | 30 | 92 | 78300 | 17600 | 15 | 55 | 9970 | 0.5 | Metabolite_Notdetected | 2.91 | 6.63 | AUC [9]: 183 µg·min/g; Cmax [11]: 2 ng/mg; Tmax [13]: 45 min; half-life [15]: 41 min; AUC [17]: 183 ng·min/g; Kp at 4 h [18]: 0.04; Kp at 4 h [19]: 1.9; Cmax [21]: 13.2 ng/mg; Tmax [23]: 30 min; half-life [25]: 67 min; AUC [27]: 1142 ng·min/g; Activity (Mus musculus): Active
2 | CCCCCc1cc2c(c(O)c1C(=O)O)[C@@H]1C=C(C)CC[C@H]1C(C)(C)O2 [DELTA9-TETRAHYDROCANNABINOLIC ACID A] |  | 2800 |  | 15 |  | 67 |  | 5030 | 2800 | 15 | 67 | 5030 | 6900 | 15 | 33 | 5630 | 1 | Metabolite_Notdetected | 2.89 | 6.25 | Cmax ([3]; BLD = below limit of detection): Bld; Cmax ([11]; BLD = below limit of detection): Bld; Cmax ([21]; BLD = below limit of detection): Bld; Drug uptake [32]: 95%
3 | CCCCCc1cc2c(c(O)c1C(=O)O)C=CC(C)(CCC=C(C)C)O2 (centres undefined) |  |  |  |  |  |  |  |  |  |  |  |  |  |  |  |  |  |  | 2.87 | 6.91 | Cmax [33]: 3300 ng/mL; Cmax [34]: Bld; Tmax [35]: 30 min; half-life [36]: 24 min; AUC at 4 h [37]: 2880 ng·h/mL; Drug metabolism [38]: Metabolite_Notdetected; Drug metabolism [39]: Metabolite_Notdetected
4 | CCCc1cc(O)c(C/C=C(\C)CCC=C(C)C)c(O)c1C(=O)O | 0.04 | 34400 | 3.8 | 15 | 90 | 204 | 29 | 199000 |  |  |  |  |  |  |  |  | 0.2 | Metabolite_Notdetected | 2.92 | 6.46 | Drug uptake [32]: 97%
